This assay deals with Protein-arginine deiminase type-4 (Homo sapiens) (UniProt Q9UM07). Description: human PAD4 inhibitor potency, late-stage follow-up, biochemical, colorimetric substrate assay, assay provider data, 0-15 µM (AID 588417). Particulars: recombinant PAD4, BAEE substrate, citrulline colorimetric absorbance. The procedure, abridged:
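Test system: recombinant PAD4 protein / Input: 0.2 µM PAD4 / Signal: colorimetric citrulline detection, 540 nm absorbance / Buffer or medium: Tris-HCl pH 7.6, CaCl2 and DTT / Reagent: BAEE substrate at 10 mM / Timing: 15 min pretreatment plus 15 min reaction, 37 °C / Repeats: two replicates per concentration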

Activity calls are given as the source filed them.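 Rule for the calls: active = IC50 at or below 1 µM; inactive = IC50 above 1 µM.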

Sequence of Protein-arginine deiminase type-4 (Homo sapiens) (Q9UM07 whole entry, looked up): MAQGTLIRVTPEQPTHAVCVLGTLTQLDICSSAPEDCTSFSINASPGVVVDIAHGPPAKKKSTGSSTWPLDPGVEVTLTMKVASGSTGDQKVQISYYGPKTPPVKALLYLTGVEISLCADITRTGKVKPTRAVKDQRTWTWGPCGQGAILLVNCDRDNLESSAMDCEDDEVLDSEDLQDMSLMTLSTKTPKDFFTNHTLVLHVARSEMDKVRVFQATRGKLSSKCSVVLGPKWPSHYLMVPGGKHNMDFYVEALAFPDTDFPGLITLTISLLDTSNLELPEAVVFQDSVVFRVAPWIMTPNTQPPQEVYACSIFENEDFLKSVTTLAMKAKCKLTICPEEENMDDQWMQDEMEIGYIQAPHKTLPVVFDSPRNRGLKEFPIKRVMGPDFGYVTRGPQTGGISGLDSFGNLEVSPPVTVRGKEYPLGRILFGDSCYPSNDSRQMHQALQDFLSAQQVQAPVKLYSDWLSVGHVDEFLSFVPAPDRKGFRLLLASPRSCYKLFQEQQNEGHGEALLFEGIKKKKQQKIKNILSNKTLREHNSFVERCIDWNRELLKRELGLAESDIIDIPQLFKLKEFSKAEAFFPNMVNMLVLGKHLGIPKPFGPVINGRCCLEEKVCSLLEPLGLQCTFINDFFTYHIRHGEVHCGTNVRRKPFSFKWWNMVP

`COC1=C(Br)C(=O)c2nc(-c3ccccn3)ccc2C1=O`: the IC50 entry was “inactive”.

These data come from PubChem BioAssay AID588417 (The Scripps Research Institute Molecular Screening Center, 2011).
